According to the EternaBench riboswitch data:

System: MS2 coat protein
Assay: apparent Kd, MS2 coat protein; higher = weaker binding; RNA-MaP array; FMN 200 µM where present
Procedure, shortened: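 The apparent Kd is the median of filtered binding-curve fits, one per cluster, to green signal normalised to red-channel RNA signal and control-cluster median Fmax. The clusters were on Illumina sequencing chips, and stalled E. coli RNA polymerase had transcribed the designs on them. Titration used SNAP-549-labelled MS2 coat protein from 0.7 or 1.5 nM, doubling to 3 µM, without and then with constant ligand, in 100 mM Tris-HCl pH 7.5, 80 mM KCl, 4 mM MgCl2, BSA, DTT, yeast tRNA and Tween-20.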

[1] = designed as: OFF switch for flavin mononucleotide, no ligand
[2] = ligand present: flavin mononucleotide, designed as: OFF switch for flavin mononucleotide
[3] = designed as: ON switch for flavin mononucleotide, no ligand
[4] = ligand present: flavin mononucleotide, designed as: ON switch for flavin mononucleotide

Row | Sequence | apparent Kd [1] | apparent Kd [2] | apparent Kd [3] | apparent Kd [4]
1 | UGAGCUUGAGGAUAUACAUGACGUGCCGUAGCACGAGGUCUACAUGAGGAUCACCCAUGUAGAAGGCAAGUUCU | 29.6 nM | 192 nM | – | –
2 | GGUGGUGUCCGAGGAUAUCGUUAGGCGUUGUUGCGAGAAGGCGGACAUGAGGAUCACCCAUGUUUGAUGAAAGAGGAGGUUGUG | 98.5 nM | 123 nM | – | –
3 | CAGUUCUGAGGAUAUCCACCCUCGUACAUGAGGAUCACCCAUGUUUCCCUCUGGGCUUUCGGAGAAGGCAGGUAUC | 51.4 nM | 50.4 nM | – | –
4 | CUUCAGUCAGGAUAUGUUAAUCUCGCCACUCGGCGAGCCGGACAGAAGGGACAUGAGGAUCACCCAUGUUAAAA | 37.6 nM | 22.2 nM | – | –
5 | UUAUUUAUACAAGGAUAUCUAUUGUUAAUUCGACUUACAUGAGGAUCACCCAUGUUUUUAUGUUUAGAGAAGGUGUAAUUUCUG | – | – | 25.8 nM | 26.4 nM
6 | CAGCGAAAGCUGAAUCUGUAGAGAGAGGAUAUACGAGGCGAAAUCCAUACAUGAGGAUCACCCAUGUAGAAGGCUCUCUACAGU | 155 nM | 363 nM | – | –
7 | GUCCAACAUGAGGAUCACCCAUGUCAGGAUAUACCGGGCGAAAGAAAGGCCCAUAAGGGUAGAAGGGACGGUGU | 15.8 nM | 21 nM | – | –
8 | AAAAAGUCAGGAUAUUCGGAAGGGAAAGCGCAAACCCAACCGAAGAAGGGACAUGAGGAUCACCCAUGUAAAAA | 26.7 nM | 39 nM | – | –
9 | GUGAGGUAAGGAUAUAGUAGUGAAGGUAAGAUAUGAGAAUGCUAGAAGGUACAUGAGGAUCACCCAUGUUCGGG | 117 nM | 116 nM | – | –
10 | AGUACUACAGGAUAUACAUGAGUGAUACUCAUAUCCCUUCUACAUGAGGAUCACCCAUGUAGAAGGGUAGUACA | 15.2 nM | 11.7 nM | – | –
11 | GUAGCAUACCGAGGAUAUUCACAUAAUAAAUAAACAUGAGGAUCACCCAUGUGGCGAAAGCCUAGGGAGAAGGCGGAAUGCUAC | – | – | 76 nM | 18.7 nM
12 | UAUAUAUAGUAAGGAUAUGUAUUUAUUCUAUAAACAGAAGGUACUGACAUGAGGAUCACCCAUGUUUUAGUGUGGGCAUGUAGA | 39.9 nM | 38.8 nM | – | –
13 | UAUAAACAUGAGGAUCACCCAUGUGAGGAUAUCUAAACCAGAGCGGAUCUCUGGCCCAAGAGAAGGUGCAUGGU | 34.6 nM | 146 nM | – | –
14 | UCUAUGUAGAUUCGUCAAUACAGUAAGGAUAUGAGAUACAUGAGGAUCACCCAUGUGCAUGUGGAUUAGAAGGUACAAUUAACU | 83.7 nM | 73.9 nM | – | –
15 | GAGCGAAAGCUCAAUGUCGAUAGCAGAAGGACAUGCAAUAACAUGAAAACAUGAGGAUCACCCAUGUAGGAUAUGCUAUCGACU | 6.65 nM | 44.5 nM | – | –
16 | GCGCAUUUUAGAUUUAUAUAAUUUUCAGAAGGUGAAUAGUCGACAUGAGGAUCACCCAUGUAUUUCAAGGAUAUGAUUUAGCGC | – | – | 68.6 nM | 13 nM
17 | GUUAUUAACAAGAAGGCAUACAUGAGGAUCACCCAUGUUCUACAUGGAUAAUGAGGAUAUUGCUAAUACAUGAGGAUCACCCAG | 72 nM | 66.9 nM | – | –
18 | AAUUUACAUGAGGAUCACCCAUGUGAGGAUAUAUAUAUAUGUUUGUUAUUGCGUGUGUGUAGAAGGCGCGUGAU | 17.6 nM | 16.3 nM | – | –
19 | CCUAAACAUGAGGAUCACCCAUGUGAGGAUAUGAUGCGAAUAAAGAAAGAAGAAAGCAUCAGAAGGCACAUAGG | 173 nM | 270 nM | – | –
20 | AAAUCCAACGAAGGAUAUACAAACAUGAGGAUCACCCAUGUGUCUUUCGUGUAACUGGAAUUCGGGUAGAAGGUCGUUGACAUA | 11.8 nM | 17.6 nM | – | –
21 | GGAGGACAUCAAUACAUGAGGAUCACCCAUGUCGAAUGAUAUGAGGAUAUGCAUCGGAAAACGAUGUAGAAGGCAUAGUCCUCC | – | – | 15.1 nM | 6.06 nM
22 | UGGUACAUGGGAGGAUAUGGGUUGAUAACAUGAGGAUCACCCAUGUUAAAUAUGCCUAGUGGCAACUAGAAGGCCCAUGUACCU | – | – | 317 nM | 51 nM
23 | GUUUUACAUGAGGAUCACCCAUGUGAGGAUAUAUUGUUAAUAGUGAUAAUUAUUGGUGGUAGAAGGCGCGUGAU | 46.8 nM | 39.7 nM | – | –
24 | UACAUGAGGAUCACCCAUGUUUUGUCGUGUAUGGUAUUUAUCUAGGAUAUCAAUGUAUUUAUGUAUGAGAAGGAGAAUAUUAAU | 45.7 nM | 37.3 nM | – | –

Row | Sequence | apparent Kd [1] | apparent Kd [2] | apparent Kd [3] | apparent Kd [4]
25 | GCCAUCGCAUGAGGAUAUGGUCAGCUUUGCUGACCAGAAGGCAUGUCAAUAGACAUGAGGAUCACCCAUGUAGUUAAGAUGGCA | – | – | 797 nM | 54 nM
26 | GAUAGGACAGAGAAGGACGUAGCUAGAGAUACUAGCAUUAAGUCCUCAACAUGAGGAUCACCCAUGUAGGAUAUCUGUCCUAUC | 6.23 nM | 6.71 nM | – | –
27 | CCAUAAAAGAUCCAAUUUUACAACAUGAGGAUCACCCAUGUGCAGGAUAUCGUGAAAGUAAAAUACGAGAAGGGCAAGAACUGC | 265 nM | 246 nM | – | –
28 | GCGCUAAAACAGAAGGCCAAAUACAUGAGGAUCACCCAUGUCGAAUCAUGGAGGAUAUGUUAUUAAUUACUCGCAGAUGAGCGC | – | – | 104 nM | 11.8 nM
29 | UGGUUUAGUGUUAGGAUAUAAUCCGAAGUCAGCGAUUAGAAGGAACAUGAGGAUCACCCAUGUUUUAGAUAACC | 16 nM | 16.9 nM | – | –
30 | UUUAAACAUGAGGAUCACCCAUGUUUUUUUAUGGGAGGAUAUCUAAGUUAAUUAUAUUAAGGAGAAGGCCUAUUUU | – | – | 146 nM | 26.7 nM
31 | UGUCGGAGCAGAGGAUAUUACAUGAGGAUCACCCAUGUAUGCACCAAUAGCUGGAAACAGCAAUGUAAGAAGGCUGCUCCGACA | 5.38 nM | 15.2 nM | – | –
32 | GGAUGACAAAGUCAUCCUUAACGAACAUGAGGAUCACCCAUGUAGGAUAUGGUACUCAAAGAGUACCAGAAGGACAUGUGCCUU | 34.3 nM | 203 nM | – | –
33 | AGAAAACAUGAGGAUCACCCAUGUCAAGCUAAUCAAGGAUAUGGGUCGGGAAAUCCCGCACCAGAAGGUGAAAUGC | – | – | 123 nM | 24.5 nM
34 | AAUAUGUUGCAGAAGGCUAUAUUGUUGUAGUACCUCAUGACAUGAGGAUCACCCAUGUUUUUGUUGGAGGAUAUGCAAUAUAUU | 7.32 nM | 7.07 nM | – | –
35 | ACGCCUCCUGUCAGGAUAUGCAUCGGGCUUCCGCAGCAGAAGGGACAUGAGGAUCACCCAUGUCAAAUAAAAUC | 17.6 nM | 58.3 nM | – | –
36 | GCAGGCUUCGAGAAGGACAUGAGGAUCACCCAUGUGCGUGUGAAGCAGCCGUGAGGCUGCAUCAUGUAGGAUAUCGGAGUCUGU | 77.8 nM | 650 nM | – | –
37 | UUUUAACAUGAGGAUCACCCAUGUGAGGAUAUCGAAAUUUAUAUUAAUAUUUAUUUAACGAGAAGGCACAUUUU | 96.4 nM | 88.4 nM | – | –
38 | ACAUGAGGAUCACCCAUGUGUACAUAGGAUAUUGAGGAUUAGGGAUGUUGUUUUGGAUUUGCCCACAAGAAGGAUGAAAGUGUU | – | – | 9.68 nM | 8.68 nM
39 | UAUUUGUGAGGAUAUGAGUCGUAGAACAAUAGUACUACGUCUCAGAAGGUACAUGAGGAUCACCCAUGUUCCUC | 19 nM | 28 nM | – | –
40 | UUUGAUGUUGAGGAUAUGCUUUUUUUUAUUAUAGCAGAAGGCGAUACAUGAGGAUCACCCAUGUUCAUGGCUUU | 12.8 nM | 15.5 nM | – | –
41 | UUGGUAUUCGUAGGAUAUCUGUCGCCACCGUGUGGAGAAGGACGAACAUGAGGAUCACCCAUGUAUCAUGGUGUGGGCGUUGUC | 100 nM | 106 nM | – | –
42 | UUAUACAUGAGGAUCUCCCAUGACAUGAGGAUCACCCAUGUGCAGGAUAUACGUGUUAUAAUAUAGUAGAAGGGCAGUCUAUGU | 27.2 nM | 66.5 nM | – | –
43 | UGGUACAUGGGAGGAUAUGGGUUGAUAACAUGAGGAUCACCCAUGUUAAAUAUGCCGAGAGGCAACUAGAAGGCCCAUGUACCU | – | – | 482 nM | 38.2 nM
44 | UUUGUAAUGUCAGGAUAUAUUAUAAGUCAGACUGUAGAAGGGAUAAUUAUACUCAUGUACAUGAGGAUCACCCAUGUUAAAUAU | – | – | 97.1 nM | 53.2 nM
45 | CCACGUCACAUUUACAUGAGGAUCACCCAUGUCGAAAGACAUGAGGAUAUGCAUCCUAAUUGGAUGCAGAAGGCAUGGACGUGG | – | – | 276 nM | 274 nM
46 | GCUAUCGAUGUAGGAUAUGCUAGGGAAACCCUGGCAGAAGGACAUGAGGAUCACCCAUGUCAAUGGAUGAAGAGAAGAGAUGGC | 27.8 nM | 122 nM | – | –
47 | AAAAUGUCAGGAUAUGCGAAGGCGUCUGACGGACGAGGAUUGCAGAAGGGACAUGAGGAUCACCCAUGUAAAAA | 54.5 nM | 138 nM | – | –
48 | GGAUGUCAAAGACAUCCAAUUCGAACAUGAGGAUCACCCAUGUAGGAUAUGCUACUCAAAGAGUAGCAGAAGGACAUGUGCUUU | 36.6 nM | 183 nM | – | –
